Drawing on ChEMBL document CHEMBL1772951, “Synthesis of some novel benzofuran-2-yl(4,5-dihyro-3,5-substituted diphenylpyrazol-1-yl) methanones and studies on the antiproliferative effects and reversal of multidrug resistance of human MDR1-gene transfected mouse lymphoma cells in vitro” (Eur J Med Chem, 2011), this text covers RFU and IC50 for 22 molecules.

Data set [1] has as its target ATP-dependent translocase ABCB1 (Homo sapiens, UniProt P08183). The experiment in a line: Inhibition of human MDR1 expressed in mouse L5178Y cells assessed as rhodamine 123 accumulation at 20 ug/ml preincubated for 10 mins before rhodamine 123 challenge measured after 20 mins by flow cytometry relative to wild type. The class given is cell-based. A digest of the protocol:
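L5178Y cells were transfected with human MDR1 via pHa MDR1/A retrovirus and kept under 60 ng/ml colchicine, alongside parental cells, in McCoy's 5A with 10% horse serum at 37 °C, 5% CO₂. Cells at 2 × 10⁶/ml in serum-free medium got compound for 10 min at room temperature, then rhodamine 123 for 20 min at 37 °C. Cells were washed twice and read by flow cytometry, with verapamil as positive control. FAR = (MDR treated/MDR control)/(parental treated/parental control). One representative experiment, 1 × 10⁴ cells.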
(Flow cytometry measures light scatter and fluorescence of single cells or particles in a stream.)

Data set [2] deals with L5178Y MDR1-transfected mouse lymphoma cells (Mus musculus). The experiment in a line: Antiproliferative activity against mouse MDR1-transfected L5178Y lymphoma cells after 72 hrs by MTT assay. Conditions: L5178Y MDR1, 72 h. Background: Tetrazolium assays rely on reduction of a dye to a coloured formazan, in cell work by metabolically active cells.

Values after ≈ are worked out from the molar mass of the structure shown.

Chain of ATP-dependent translocase ABCB1 (P08183 whole entry): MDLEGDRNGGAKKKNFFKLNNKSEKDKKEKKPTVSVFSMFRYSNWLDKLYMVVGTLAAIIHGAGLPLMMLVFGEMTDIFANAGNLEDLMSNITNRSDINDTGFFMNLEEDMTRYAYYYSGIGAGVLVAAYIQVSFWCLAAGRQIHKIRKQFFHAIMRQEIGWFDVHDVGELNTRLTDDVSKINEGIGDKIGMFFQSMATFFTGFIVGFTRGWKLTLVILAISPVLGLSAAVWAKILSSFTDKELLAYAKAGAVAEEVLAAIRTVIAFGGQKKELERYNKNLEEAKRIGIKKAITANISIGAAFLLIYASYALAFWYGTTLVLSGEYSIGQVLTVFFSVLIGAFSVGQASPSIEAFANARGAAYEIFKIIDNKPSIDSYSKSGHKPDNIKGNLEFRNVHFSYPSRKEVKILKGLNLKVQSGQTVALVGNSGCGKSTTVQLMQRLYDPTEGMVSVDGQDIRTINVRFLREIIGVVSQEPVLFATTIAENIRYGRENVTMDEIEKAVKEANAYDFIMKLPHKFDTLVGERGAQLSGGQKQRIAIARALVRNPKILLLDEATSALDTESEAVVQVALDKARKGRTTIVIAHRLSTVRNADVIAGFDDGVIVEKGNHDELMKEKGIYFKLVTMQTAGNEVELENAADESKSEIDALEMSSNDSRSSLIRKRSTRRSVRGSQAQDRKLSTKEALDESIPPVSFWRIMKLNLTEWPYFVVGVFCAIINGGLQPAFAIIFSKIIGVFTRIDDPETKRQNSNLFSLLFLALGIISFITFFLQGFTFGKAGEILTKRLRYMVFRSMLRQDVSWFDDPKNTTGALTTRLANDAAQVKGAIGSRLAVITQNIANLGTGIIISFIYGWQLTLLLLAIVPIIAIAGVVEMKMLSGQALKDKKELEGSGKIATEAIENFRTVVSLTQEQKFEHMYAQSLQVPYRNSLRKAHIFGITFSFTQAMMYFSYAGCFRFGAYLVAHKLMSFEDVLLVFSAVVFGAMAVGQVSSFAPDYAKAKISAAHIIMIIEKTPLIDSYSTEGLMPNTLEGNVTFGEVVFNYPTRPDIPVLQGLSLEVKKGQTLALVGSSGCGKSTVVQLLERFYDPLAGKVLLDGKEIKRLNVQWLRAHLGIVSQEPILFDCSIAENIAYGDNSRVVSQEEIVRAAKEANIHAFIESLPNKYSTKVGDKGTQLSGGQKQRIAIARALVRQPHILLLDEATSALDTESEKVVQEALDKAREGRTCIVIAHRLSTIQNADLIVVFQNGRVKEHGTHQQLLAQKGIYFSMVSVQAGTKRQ

Consider `COc1ccc(C2CC(c3ccc(F)cc3)=NN2C(=O)c2cc3ccccc3o2)cc1` (centres undefined), for which the RFU in data set [1] amounted to 8.72. Besides, the IC50 (commonly the point on the concentration scale where inhibition reaches its midpoint) in data set [2] stood at 23 µg/mL (≈ 55.5 µM).

On to `O=C(c1cc2ccccc2o1)N1N=C(c2ccccc2)CC1c1ccccc1Cl` (centres undefined), for which the RFU in data set [1] was determined as 16.1. In data set [2], this molecule displayed an IC50 of 6.22 µg/mL (≈ 15.5 µM).

`COc1ccc(C2CC(c3ccc(Cl)cc3)=NN2C(=O)c2cc3ccccc3o2)cc1OC` (centres undefined): the RFU in data set [1] is given as 5.87. This molecule showed an IC50 in data set [2] of 6.29 µg/mL (≈ 13.6 µM).

For the molecule `O=C(c1cc2ccccc2o1)N1N=C(c2ccccc2)CC1c1ccccc1` (centres undefined), the RFU in data set [1] turned out to be 18.8. In data set [2], this molecule gave an IC50 of 7.58 µg/mL (≈ 20.7 µM).

Take `Cc1ccc(C2CC(c3ccccc3)=NN2C(=O)c2cc3ccccc3o2)cc1` (centres undefined): the RFU in data set [1] is 7.59. In data set [2], this molecule returned an IC50 of 16.6 µg/mL (≈ 43.6 µM).

In the case of `COc1ccc(C2CC(c3ccccc3)=NN2C(=O)c2cc3ccccc3o2)cc1OC` (centres undefined), the RFU in data set [1] came out at 29.9. Besides, 6.89 µg/mL (≈ 16.2 µM) corresponded to half-maximal inhibition in data set [2] (IC50).

Turning to `O=C(c1cc2ccccc2o1)N1N=C(c2ccccc2)CC1c1ccc([N+](=O)[O-])cc1` (centres undefined), the RFU in data set [1] came to 15.18. In data set [2], this molecule gave an IC50 of 4.87 µg/mL (≈ 11.8 µM).

In the case of `O=C(c1cc2ccccc2o1)N1N=C(c2ccc(F)cc2)CC1c1ccc(F)cc1` (centres undefined), in data set [1], the RFU came out at 14.56. In data set [2], this molecule returned an IC50 above 50 µg/mL.

For `COc1ccc(C2CC(c3ccccc3)=NN2C(=O)c2cc3ccccc3o2)cc1` (centres undefined), the RFU in data set [1] is recorded as 26.77. Also, the half-maximal inhibitory concentration (IC50) in data set [2] came out at 4.57 µg/mL (≈ 11.5 µM).

In the case of `COc1ccc(C2CC(c3ccc(F)cc3)=NN2C(=O)c2cc3ccccc3o2)cc1OC` (centres undefined), the RFU in data set [1] came out at 16.22. In data set [2], this molecule gave an IC50 above 50 µg/mL.

Regarding `O=C(c1cc2ccccc2o1)N1N=C(c2ccc(Cl)cc2)CC1c1ccccc1` (centres undefined), the RFU in data set [1] worked out at 6.77. In data set [2], 13.6 µg/mL (≈ 34 µM) corresponded to half-maximal inhibition (IC50).

Regarding `O=C(c1cc2ccccc2o1)N1N=C(c2ccccc2)CC1c1ccc(F)cc1` (centres undefined), the RFU in data set [1] is recorded as 20.06. In addition, in data set [2], the IC50 worked out at 9.94 µg/mL (≈ 25.8 µM).

`COc1ccc(C2CC(c3ccc(Cl)cc3)=NN2C(=O)c2cc3ccccc3o2)cc1` (centres undefined): the RFU in data set [1] stood at 5.85. This molecule also displayed an IC50 in data set [2] of 5.74 µg/mL (≈ 13.3 µM).

In the case of `O=C(c1cc2ccccc2o1)N1N=C(c2ccc(Cl)cc2)CC1c1ccc(Cl)cc1` (centres undefined), in data set [1], the RFU stood at 2.9. The molecule further displayed an IC50 in data set [2] of 8.5 µg/mL (≈ 19.5 µM).

Take `O=C(c1cc2ccccc2o1)N1N=C(c2ccccc2)CC1c1ccc(Cl)cc1` (centres undefined): the RFU in data set [1] is reported as 8.34. The same molecule returned an IC50 in data set [2] of 5.13 µg/mL (≈ 12.8 µM).

Regarding `O=C(c1cc2ccccc2o1)N1N=C(c2ccc(Cl)cc2)CC1c1ccc([N+](=O)[O-])cc1` (centres undefined), the RFU in data set [1] worked out at 12.61. In data set [2], this molecule showed a half-inhibitory concentration (IC50) of 34.1 µg/mL (≈ 76.5 µM).

As to `O=C(c1cc2ccccc2o1)N1N=C(c2ccc(F)cc2)CC1c1ccc(Cl)cc1` (centres undefined), the RFU in data set [1] came to 6.96. Further, in data set [2], the IC50 was above 50 µg/mL.

Regarding `O=C(c1cc2ccccc2o1)N1N=C(c2ccc(Cl)cc2)CC1c1ccccc1Cl` (centres undefined), in data set [1], the RFU turned out to be 6.02. This molecule also came in with an IC50 in data set [2] of 44.8 µg/mL (≈ 103 µM).

`O=C(c1cc2ccccc2o1)N1N=C(c2ccc(F)cc2)CC1c1ccc([N+](=O)[O-])cc1` (centres undefined): the RFU in data set [1] is 12.58. Besides, the IC50 in data set [2] is above 50 µg/mL.

For `O=C(c1cc2ccccc2o1)N1N=C(c2ccc(F)cc2)CC1c1ccccc1` (centres undefined), in data set [1], the RFU came to 15.82. Also, inhibition in data set [2] was half-maximal at 11.8 µg/mL (≈ 30.6 µM) (IC50).

Take `Cc1ccc(C2CC(c3ccc(F)cc3)=NN2C(=O)c2cc3ccccc3o2)cc1` (centres undefined): the RFU in data set [1] was determined as 10.52. The molecule further registered an IC50 in data set [2] above 50 µg/mL.

Consider `O=C(c1cc2ccccc2o1)N1N=C(c2ccc(F)cc2)CC1c1ccccc1Cl` (centres undefined), for which the RFU in data set [1] was 16.94. Further, the IC50 in data set [2] was found to be 45.2 µg/mL (≈ 108 µM).
